From ChEMBL document CHEMBL4680221, “Discovery of pyrazole derivatives as cellular active inhibitors of histone lysine specific demethylase 5B (KDM5B/JARID1B)” (Eur J Med Chem, 2020)
Calls of active or inactive are those of the source. The calls are words filed in the database; no cut-off is given here.

Columns and labels:
MKN-45 [1] = assay: Inhibition of KDM4 in human MKN-45 cells assessed as increase in H3K9me3 accumulation at 0.5 to 20 uM measured after 5 days by Western blot analysis; assay type: cell-based; conditions: dose 0.5-20 µM, time 5.0 day
Procedure, shortened: (§1)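 MKN45 cells were treated for 5 days and lysed in RIPA buffer. About 30 µg protein was run on 10% SDS-PAGE and transferred to 0.2 µm nitrocellulose, then blocked with 5% milk in PBS for 2 h. Blots were probed for histone methylation marks with histone 3 as loading control and detected by ECL.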

[2] = molecular target: T1, Lysine-specific demethylase 4C (Homo sapiens) (UniProt Q9H3R0); assay: Inhibition of KDM4C (unknown origin) at 1 uM relative to control
T1 sequence (whole entry): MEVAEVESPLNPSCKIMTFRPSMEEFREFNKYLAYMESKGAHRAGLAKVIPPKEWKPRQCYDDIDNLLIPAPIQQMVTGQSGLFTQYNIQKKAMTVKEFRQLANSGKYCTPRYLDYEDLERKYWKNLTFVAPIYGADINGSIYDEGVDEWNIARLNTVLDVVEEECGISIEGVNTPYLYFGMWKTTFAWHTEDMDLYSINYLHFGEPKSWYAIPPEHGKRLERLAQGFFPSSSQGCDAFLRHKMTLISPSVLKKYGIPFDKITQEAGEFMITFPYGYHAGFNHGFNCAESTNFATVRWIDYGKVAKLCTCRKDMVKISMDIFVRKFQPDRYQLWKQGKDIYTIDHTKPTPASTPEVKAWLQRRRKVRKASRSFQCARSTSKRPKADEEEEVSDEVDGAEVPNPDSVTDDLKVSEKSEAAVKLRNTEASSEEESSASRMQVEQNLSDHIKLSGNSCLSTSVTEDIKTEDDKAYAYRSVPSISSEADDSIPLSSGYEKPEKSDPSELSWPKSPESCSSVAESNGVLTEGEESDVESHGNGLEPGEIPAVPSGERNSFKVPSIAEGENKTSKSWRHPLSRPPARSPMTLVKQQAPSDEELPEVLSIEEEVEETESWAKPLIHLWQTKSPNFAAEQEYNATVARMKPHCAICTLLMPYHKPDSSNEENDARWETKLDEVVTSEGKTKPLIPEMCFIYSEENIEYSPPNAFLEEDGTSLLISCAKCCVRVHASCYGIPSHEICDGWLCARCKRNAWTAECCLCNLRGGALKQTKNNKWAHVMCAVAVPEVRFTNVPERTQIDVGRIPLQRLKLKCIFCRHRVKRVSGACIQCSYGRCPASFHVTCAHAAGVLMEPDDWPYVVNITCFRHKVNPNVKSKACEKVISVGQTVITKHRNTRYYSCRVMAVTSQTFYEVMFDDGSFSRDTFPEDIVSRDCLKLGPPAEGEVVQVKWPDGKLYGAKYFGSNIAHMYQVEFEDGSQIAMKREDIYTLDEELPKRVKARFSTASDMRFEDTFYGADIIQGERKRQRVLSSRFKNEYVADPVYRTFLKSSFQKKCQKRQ

[3] = molecular target: T2, Lysine-specific demethylase 5B (Homo sapiens, UniProt Q9UGL1); assay: Inhibition of KDM5B in human MKN-45 cells assessed as increase in H3K4me2 accumulation measured after 5 days by Hoechst 33342 staining based immunofluorescence assay; assay type: cell-based; conditions: time 5.0 day
T2 sequence (Q9UGL1 whole entry): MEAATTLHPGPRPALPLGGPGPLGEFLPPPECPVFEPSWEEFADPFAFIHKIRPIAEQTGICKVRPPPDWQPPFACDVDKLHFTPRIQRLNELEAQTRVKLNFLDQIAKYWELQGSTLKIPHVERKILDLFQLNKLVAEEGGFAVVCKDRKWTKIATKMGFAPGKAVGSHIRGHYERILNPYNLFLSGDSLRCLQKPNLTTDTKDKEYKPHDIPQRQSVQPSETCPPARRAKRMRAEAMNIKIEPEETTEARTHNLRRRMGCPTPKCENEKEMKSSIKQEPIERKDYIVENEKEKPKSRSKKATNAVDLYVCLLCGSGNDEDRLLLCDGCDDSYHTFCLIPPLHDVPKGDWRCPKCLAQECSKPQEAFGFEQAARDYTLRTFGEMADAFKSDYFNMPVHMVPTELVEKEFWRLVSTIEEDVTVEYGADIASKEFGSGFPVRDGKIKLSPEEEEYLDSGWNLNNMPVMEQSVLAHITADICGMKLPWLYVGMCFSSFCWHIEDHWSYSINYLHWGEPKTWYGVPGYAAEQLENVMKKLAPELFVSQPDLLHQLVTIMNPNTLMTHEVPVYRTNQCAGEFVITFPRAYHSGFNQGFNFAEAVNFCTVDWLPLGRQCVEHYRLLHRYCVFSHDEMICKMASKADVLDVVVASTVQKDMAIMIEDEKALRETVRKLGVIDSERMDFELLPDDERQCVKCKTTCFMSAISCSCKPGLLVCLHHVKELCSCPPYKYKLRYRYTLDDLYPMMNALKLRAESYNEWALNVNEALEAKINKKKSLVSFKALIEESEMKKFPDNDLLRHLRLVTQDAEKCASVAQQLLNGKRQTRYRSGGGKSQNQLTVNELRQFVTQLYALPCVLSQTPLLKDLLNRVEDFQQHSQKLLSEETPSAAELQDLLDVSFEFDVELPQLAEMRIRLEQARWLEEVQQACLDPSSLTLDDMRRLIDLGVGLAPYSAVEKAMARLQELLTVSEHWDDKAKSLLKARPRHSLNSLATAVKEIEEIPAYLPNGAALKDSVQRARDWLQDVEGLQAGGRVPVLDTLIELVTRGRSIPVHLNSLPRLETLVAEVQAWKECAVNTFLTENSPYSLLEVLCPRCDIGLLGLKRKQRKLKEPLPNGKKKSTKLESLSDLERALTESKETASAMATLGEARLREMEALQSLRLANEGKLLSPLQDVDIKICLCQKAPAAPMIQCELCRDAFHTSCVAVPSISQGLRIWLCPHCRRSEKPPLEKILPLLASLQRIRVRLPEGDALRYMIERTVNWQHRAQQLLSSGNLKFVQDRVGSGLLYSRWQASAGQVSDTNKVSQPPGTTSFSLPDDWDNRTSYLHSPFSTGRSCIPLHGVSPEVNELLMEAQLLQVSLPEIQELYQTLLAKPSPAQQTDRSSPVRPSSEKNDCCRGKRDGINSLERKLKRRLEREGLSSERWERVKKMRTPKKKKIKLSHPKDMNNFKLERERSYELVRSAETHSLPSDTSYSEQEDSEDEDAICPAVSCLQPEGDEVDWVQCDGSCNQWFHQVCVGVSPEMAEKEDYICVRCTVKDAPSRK
Procedure, shortened: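 MKN45 cells were seeded and left 24 h, then treated for 5 days. Cells were fixed in 4% paraformaldehyde, permeabilised with 0.1% Triton X-100 for 20 min and blocked with 5% BSA for 1 h. H3K4me2 or H3K4me3 primary antibody was applied at 4°C overnight, followed by Alexa Fluor 488 secondary and Hoechst 33342 (5 µg/mL) nuclear stain. Signal was quantified by high content imaging; three independent experiments.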

[4] = molecular target: T3, Lysine-specific demethylase 5A (Homo sapiens, UniProt P29375); assay: Inhibition of KDM5A (unknown origin)
T3 sequence (P29375 whole entry): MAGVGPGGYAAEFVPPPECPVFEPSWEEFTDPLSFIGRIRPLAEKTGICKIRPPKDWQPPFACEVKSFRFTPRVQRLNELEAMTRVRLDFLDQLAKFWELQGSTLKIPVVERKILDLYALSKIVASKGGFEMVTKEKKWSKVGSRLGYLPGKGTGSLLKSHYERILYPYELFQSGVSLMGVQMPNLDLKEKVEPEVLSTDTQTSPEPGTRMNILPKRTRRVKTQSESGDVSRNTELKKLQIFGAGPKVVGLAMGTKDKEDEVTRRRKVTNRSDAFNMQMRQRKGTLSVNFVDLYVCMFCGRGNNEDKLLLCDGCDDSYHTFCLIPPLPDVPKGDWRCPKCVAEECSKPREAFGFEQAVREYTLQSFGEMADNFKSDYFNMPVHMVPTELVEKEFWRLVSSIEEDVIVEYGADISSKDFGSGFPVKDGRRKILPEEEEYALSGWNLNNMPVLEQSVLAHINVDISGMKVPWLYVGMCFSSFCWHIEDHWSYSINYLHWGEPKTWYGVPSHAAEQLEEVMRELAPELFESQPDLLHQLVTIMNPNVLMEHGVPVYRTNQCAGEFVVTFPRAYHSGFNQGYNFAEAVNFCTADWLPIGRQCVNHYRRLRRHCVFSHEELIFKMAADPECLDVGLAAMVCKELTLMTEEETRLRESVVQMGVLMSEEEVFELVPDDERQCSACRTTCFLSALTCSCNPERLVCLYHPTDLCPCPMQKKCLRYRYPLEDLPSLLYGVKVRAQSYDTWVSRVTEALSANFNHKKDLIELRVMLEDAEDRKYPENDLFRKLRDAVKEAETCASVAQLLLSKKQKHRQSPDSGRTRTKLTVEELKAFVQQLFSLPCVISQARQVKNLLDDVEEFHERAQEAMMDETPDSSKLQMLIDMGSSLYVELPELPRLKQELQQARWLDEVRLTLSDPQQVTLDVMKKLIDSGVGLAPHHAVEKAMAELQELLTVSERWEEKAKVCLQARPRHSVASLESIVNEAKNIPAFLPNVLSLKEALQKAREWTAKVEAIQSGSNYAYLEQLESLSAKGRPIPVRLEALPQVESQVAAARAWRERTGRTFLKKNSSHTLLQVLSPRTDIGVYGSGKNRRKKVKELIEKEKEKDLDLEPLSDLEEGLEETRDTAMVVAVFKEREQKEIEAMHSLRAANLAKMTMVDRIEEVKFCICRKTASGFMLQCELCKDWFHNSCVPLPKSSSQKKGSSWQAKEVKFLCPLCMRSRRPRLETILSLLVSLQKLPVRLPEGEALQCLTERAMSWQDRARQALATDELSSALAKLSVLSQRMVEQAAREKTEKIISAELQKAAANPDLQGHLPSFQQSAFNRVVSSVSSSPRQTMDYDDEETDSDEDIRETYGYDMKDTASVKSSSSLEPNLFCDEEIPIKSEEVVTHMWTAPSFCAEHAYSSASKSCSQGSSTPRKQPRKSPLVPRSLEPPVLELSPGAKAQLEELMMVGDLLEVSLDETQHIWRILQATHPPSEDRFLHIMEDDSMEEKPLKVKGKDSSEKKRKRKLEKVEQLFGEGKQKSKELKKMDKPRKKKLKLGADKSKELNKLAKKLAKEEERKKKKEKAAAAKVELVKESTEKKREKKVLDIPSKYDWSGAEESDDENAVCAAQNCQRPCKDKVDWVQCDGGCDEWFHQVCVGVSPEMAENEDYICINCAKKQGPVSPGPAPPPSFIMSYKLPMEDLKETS

[5] = molecular target: T4, Lysine-specific demethylase 5C (Homo sapiens, UniProt P41229); assay: Inhibition of KDM5C (unknown origin) at 0.01 uM relative to control
[6] = molecular target: T5, Lysine-specific demethylase 6B (Homo sapiens, UniProt O15054); assay: Inhibition of KDM6B (unknown origin) at 0.01 uM relative to control
T5 sequence (O15054 whole entry): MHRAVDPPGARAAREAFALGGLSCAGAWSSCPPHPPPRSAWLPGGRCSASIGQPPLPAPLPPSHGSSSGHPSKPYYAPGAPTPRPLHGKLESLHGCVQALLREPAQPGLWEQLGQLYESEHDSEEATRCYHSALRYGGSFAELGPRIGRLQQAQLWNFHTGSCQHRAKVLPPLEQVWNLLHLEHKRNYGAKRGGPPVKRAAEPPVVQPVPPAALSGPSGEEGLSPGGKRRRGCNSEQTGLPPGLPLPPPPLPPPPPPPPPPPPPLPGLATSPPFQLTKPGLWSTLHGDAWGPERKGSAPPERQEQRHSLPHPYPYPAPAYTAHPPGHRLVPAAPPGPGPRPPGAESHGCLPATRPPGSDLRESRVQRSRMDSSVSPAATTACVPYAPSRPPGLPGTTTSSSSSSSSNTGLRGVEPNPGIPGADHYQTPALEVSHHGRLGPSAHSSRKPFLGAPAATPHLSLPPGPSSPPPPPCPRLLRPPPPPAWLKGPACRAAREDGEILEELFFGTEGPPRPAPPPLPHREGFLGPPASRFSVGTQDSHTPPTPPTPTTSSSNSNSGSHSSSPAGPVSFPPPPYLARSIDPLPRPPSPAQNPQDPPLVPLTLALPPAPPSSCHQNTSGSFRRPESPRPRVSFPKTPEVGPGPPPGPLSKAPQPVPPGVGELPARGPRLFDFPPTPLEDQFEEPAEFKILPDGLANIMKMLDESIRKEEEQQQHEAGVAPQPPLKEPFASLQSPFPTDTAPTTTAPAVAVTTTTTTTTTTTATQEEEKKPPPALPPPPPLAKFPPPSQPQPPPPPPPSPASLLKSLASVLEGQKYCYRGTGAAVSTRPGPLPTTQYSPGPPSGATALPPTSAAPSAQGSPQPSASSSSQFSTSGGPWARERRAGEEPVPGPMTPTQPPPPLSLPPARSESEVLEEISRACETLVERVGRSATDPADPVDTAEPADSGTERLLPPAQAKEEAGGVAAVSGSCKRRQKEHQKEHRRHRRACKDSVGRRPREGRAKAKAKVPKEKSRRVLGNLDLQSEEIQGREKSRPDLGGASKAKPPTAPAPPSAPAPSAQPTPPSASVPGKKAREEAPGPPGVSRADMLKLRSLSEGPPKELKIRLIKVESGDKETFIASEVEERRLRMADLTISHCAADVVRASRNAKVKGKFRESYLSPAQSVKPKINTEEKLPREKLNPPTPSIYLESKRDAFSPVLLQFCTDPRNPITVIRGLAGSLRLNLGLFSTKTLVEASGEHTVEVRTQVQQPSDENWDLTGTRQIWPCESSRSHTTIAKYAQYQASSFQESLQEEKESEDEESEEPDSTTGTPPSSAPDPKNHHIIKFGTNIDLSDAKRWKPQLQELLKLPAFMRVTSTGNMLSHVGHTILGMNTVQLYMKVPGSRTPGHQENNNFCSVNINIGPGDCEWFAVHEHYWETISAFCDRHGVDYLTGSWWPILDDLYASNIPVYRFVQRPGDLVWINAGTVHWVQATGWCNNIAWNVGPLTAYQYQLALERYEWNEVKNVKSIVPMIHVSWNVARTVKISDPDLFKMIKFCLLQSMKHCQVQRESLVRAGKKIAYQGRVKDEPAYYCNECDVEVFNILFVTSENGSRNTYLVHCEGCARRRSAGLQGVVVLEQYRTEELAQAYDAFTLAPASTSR

MKN-45 [7] = assay: Inhibition of KDM6 in human MKN-45 cells assessed as increase in H3K27me2 accumulation at 0.5 to 20 uM measured after 5 days by Western blot analysis; assay type: cell-based; conditions: dose 0.5-20 µM, time 5.0 day; procedure, shortened: as §1
[8] = molecular target: T5, Lysine-specific demethylase 6B; assay: Inhibition of KDM6B (unknown origin)
[9] = molecular target: T2, Lysine-specific demethylase 5B; assay: Inhibition of KDM5B in human MKN-45 cells assessed as increase in H3K4me1 accumulation at 0.5 to 20 uM measured after 5 days by Western blot analysis; assay type: cell-based; conditions: dose 0.5-20 µM, time 5.0 day; procedure, shortened: as §1
[10] = molecular target: T4, Lysine-specific demethylase 5C; assay: Inhibition of KDM5C (unknown origin)
[11] = molecular target: T5, Lysine-specific demethylase 6B; assay: Inhibition of KDM6B (unknown origin) at 1 uM relative to control
[12] = molecular target: T3, Lysine-specific demethylase 5A; assay: Inhibition of KDM5A (unknown origin) at 0.01 uM relative to control
[13] = molecular target: T2, Lysine-specific demethylase 5B; assay: Inhibition of KDM5B in human MKN-45 cells assessed as protein stabilization measured after 1 hr by cellular thermal shift assay; assay type: cell-based
Procedure, shortened: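 MKN45 cells (5×10^5) were treated with compound or DMSO for 1 h, washed in PBS and resuspended in PBS with protease inhibitors. Cells were heated at 46 °C for 3 min, then freeze-thawed three times in liquid nitrogen. KDM5B in the supernatant was measured by western blot with GAPDH control. Repeated three times.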

[14] = molecular target: T2, Lysine-specific demethylase 5B; assay: Inhibition of KDM5B in human MKN-45 cells assessed as increase in H3K4me2 accumulation at 0.5 to 20 uM measured after 5 days by Western blot analysis; assay type: cell-based; conditions: dose 0.5-20 µM, time 5.0 day; procedure, shortened: as §1
[15] = molecular target: T3, Lysine-specific demethylase 5A; assay: Inhibition of KDM5A (unknown origin) at 1 uM relative to control
[16] = molecular target: T2, Lysine-specific demethylase 5B; assay: Inhibition of recombinant human N-terminal FLAG-tagged KDM5B expressed in Sf9 insect cells using biotin-H3K4me as substrate by ALPHA
Procedure, shortened: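 ALPHA demethylase assay. Recombinant KDM5B (4 nM) was preincubated with compound, then biotin-H3K4me3 peptide (64 nM) was added. Buffer: 10 μM α-KG, 100 μM ascorbate, 50 μM (NH4)2Fe(SO4)2, 50 mM HEPES pH 7.5, 0.01% Tween 20, 0.1% BSA. Read-out used streptavidin donor and H3K4me1-2 antibody acceptor beads. Data were normalized to blank control and IC50 fitted.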

[17] = molecular target: T2, Lysine-specific demethylase 5B; assay: Inhibition of KDM5B in human MKN-45 cells assessed as increase in H3K4me3 accumulation at 0.5 to 20 uM measured after 5 days by Western blot analysis; assay type: cell-based; conditions: dose 0.5-20 µM, time 5.0 day; procedure, shortened: as §1
[18] = molecular target: T1, Lysine-specific demethylase 4C (Homo sapiens); assay: Inhibition of KDM4C (unknown origin) at 0.25 uM relative to control
MKN-45 [19] = assay: Antimigratory activity in human MKN-45 cells measured after 24 hrs by transwell assay; assay type: functional, cell-based
MKN-45 [20] = assay: Antiproliferative activity against human MKN-45 cells assessed as reduction in cell proliferation measured after 6 days by MTS assay; assay type: functional, cell-based; conditions: MKN-45, 144 h
Procedure, shortened: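 MKN45 cells were seeded at 3×10^3 cells per well and treated for 4 or 6 days, as indicated. Proliferation was read by MTS assay and IC50 derived. Three independent experiments, mean ± SD.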

inhibition [2]: 50.1%
inhibition [3]: Dose-dependent effect
IC50 [4]: 24.9 nM
inhibition [5]: 16.4%
inhibition [6]: 3.57%
IC50 [8]: > 1000 nM
inhibition [9]: inactive
IC50 [10]: 24.8 nM
inhibition [11]: 19.6%
inhibition [12]: 20.1%
inhibition [13]: Dose-dependent effect
inhibition [14]: Active
inhibition [15]: 79.3%
IC50 [16]: 24.4 nM
inhibition [17]: Active
inhibition [18]: 39.4%
IC50 (MKN-45 [20]): 20600 nM
Structure (SMILES): COc1ccc(-n2cc(C(=O)NCC(C)(C)N3CCOCC3)c(-c3ccccc3)n2)cc1
inhibition (MKN-45 [1]): inactive
inhibition (MKN-45 [7]): inactive
Activity (MKN-45 [19]): Dose-dependent effect
